TRPC4 inh – TRPC4 (mouse) channel inhibition; HEK293 TRPC4beta/mu-opioid, DAMGO-evoked Fluo4 calcium flux; hits give low values; actives 0.39% (n = 300,000); Q9QUQ5; B-score at 10 µM;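 active means B-score over 3 SD under the library average, no early fluorescence shift, positive overall ratio signal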
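Assay system – HEK293 line stably carrying TRPC4beta and mu-opioid receptor · Doses – single dose · Detection – Fluo4 calcium-dye fluorescence, kinetic read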
TRPC4 agonist – opens the mouse TRPC4 cation channel | B-score at 10 µM | actives 0.49% (n = 310,000) | Q9QUQ5 | HEK293 TRPC4beta/mu-opioid, Fluo4 calcium fluorescence; hits give high values;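 active means B-score above 5 SD of library B-scores, and initial fluorescence ratio not above library mean plus 5 SD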;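 further: positive B-score marks a calcium rise read as TRPC4 activation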
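Material: HEK293 stable line with TRPC4beta plus mu-opioid receptor; technique: Fluo4 calcium-sensitive dye fluorescence, kinetic, 1 Hz baseline; timing: Fluo4 dye loading 45 min at room temperature, 110 s recording; controls: assay buffer as low control, maximal DAMGO as high control; read-out: integrated baseline-normalised fluorescence ratio, converted to per-well B score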
TRPC6 inhibitor – inhibitors of mouse TRPC6 channel | Q61143 | HEK293-TRPC6, membrane potential dye, ACh-evoked depolarization; hits give low values | B-score at 10 µM | actives 1.1% (n = 310,000);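 active means B-score under library mean minus 3 SD, initial fluorescence not abnormally high, positive integrated signal ratio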;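 further: B-score derived from integrated fluorescence ratio over the kinetic read; more negative B-score means stronger inhibition of depolarization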
TRPC4 potent – TRPC4 (mouse) allosteric potentiation; B-score at 10 µM; actives 0.42% (n = 310,000); Q9QUQ5; HEK293 TRPC4beta/mu-opioid, DAMGO EC20, Fluo-4 Ca2+ flux; hits give high values;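 active means B-score of calcium response area above 5 SD of library B-scores, with initial fluorescence ratio within 5 SD of library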;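 further: B-score of integrated fluorescence ratio over time as area under calcium response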
TRPC6 activator – mouse TRPC6 channel activation. Q61143. HEK293-TRPC6 membrane potential dye fluorescence; hits give high values. B-score at 10 µM. actives 0.13% (n = 310,000);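 active means B-score of the integrated fluorescence ratio above library mean plus 3 SD, and starting fluorescence ratio within library mean plus 5 SD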;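 further: higher score means more depolarization so channel activation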
Numbers without * were called inactive; i = inactive. The list is not random: actives were taken first. Their share in the collection is about 2.3%.

SMILES	TRPC4 inh	TRPC4 agonist	TRPC6 inhibitor	TRPC4 potent	TRPC6 activator
O=[N+]([O-])c1ccc(N2CCCC2)nc1N1CCCC1	i	144*	i	i	i
O=C(c1ccc(COc2ccccc2Br)cc1)N1CCCCCC1	i	i	i	12*	i
CSc1c(C#N)sc(=S)n1-c1ccc(C)cc1	-7*	i	i	i	i
Cc1ccc(S(=O)(=O)N2CCOCC2)cc1NC(=O)COC(=O)CNC(=O)c1ccc(Cl)cc1Cl	i	i	i	i	i
CCOc1ccc(S(=O)(=O)N2CCC(C(=O)NCc3cccnc3)CC2)cc1C	i	i	i	i	i
COc1ccc(-c2nn(-c3ccccc3C)cc2CNCCc2cnc[nH]2)cc1F	i	i	i	i	i
Cc1ccc(Cl)cc1N1CCN(Cc2nc3ccsc3c(=O)[nH]2)CC1	i	i	i	28*	i
CCCCCC(=O)NNC(=S)NC(=O)c1ccc([N+](=O)[O-])cc1	i	79*	i	i	i
O=C(NC(=S)Nc1ccccc1Cl)c1cncc(Br)c1	i	i	i	i	i
CC(=O)c1ccc(OCC(=O)N2CCCC(Nc3ccc(C)c(C)c3)C2)cc1 (stereo unspecified)	i	i	i	i	i
O=S(=O)(c1ccc(Oc2ccc(Br)cc2)cc1)N1CCOCC1	i	i	i	17*	i
CC(C)CCNC(=O)C(c1ccc(O)cc1)N(Cc1ccco1)C(=O)CCC(=O)Nc1nccs1 (stereo unspecified)	i	i	i	i	i
CC(=O)Nc1ccc(/C=N/N2C(=O)NC(C)(c3ccc(OC(F)F)cc3)C2=O)cc1 (stereo unspecified)	i	95*	i	i	i
CN(CCc1ccccn1)C(=S)Nc1cccc(S(=O)(=O)N(C)C)c1	i	101*	i	i	i
CCCC1=[N+](CC(=O)c2ccc(C)cc2)CCn2cccc21	-6*	i	i	i	i
Cc1cccc(N2CCN(C(=O)CN3CCOc4ccccc43)CC2C)c1 (stereo unspecified)	i	i	i	i	i
CCOC(=O)C1CCN(CC(O)COc2ccc(C(C)(C)CC)cc2)CC1 (stereo unspecified)	i	i	i	i	i
COc1ccc(-c2cc(C#N)nc(N3CCNCC3)n2)cc1	i	129*	i	i	i
CCn1cnc2cc(NCc3ccc(C)cc3)ccc21	i	i	i	i	i
O=C(NNC(=S)NC(=O)c1ccccc1)c1ccc([N+](=O)[O-])cc1	i	56*	i	i	i
COc1ccccc1N1CCN(C(=O)c2ccccc2N(C)S(=O)(=O)c2ccc(C)cc2)CC1	i	i	i	i	i
COc1ccccc1C(c1nnnn1C(C)(C)C)N1CCN(Cc2ccncc2)CC1 (stereo unspecified)	i	i	i	i	i
Cn1ccnc1CN1CCCCC1C(=O)Nc1ccc(Oc2cccnc2)cc1 (stereo unspecified)	i	i	i	i	i
CN(C)CCC1Sc2ccccc2Oc2ccccc21 (stereo unspecified)	-6*	i	i	i	i
O=C(OCc1ccccc1F)c1cc2ccccc2cc1O	i	i	i	i	i
SMILES	TRPC4 inh	TRPC4 agonist	TRPC6 inhibitor	TRPC4 potent	TRPC6 activator
CCN(C(=O)C1CC1)C1CCS(=O)(=O)C1 (stereo unspecified)	i	i	i	i	i
CN(C)CCOC(=O)c1sc2ccccc2c1Cl	i	92*	i	i	i
Cn1cccc1-c1nc2ccccc2n1Cc1ccccc1	-5*	i	i	i	i
CN(CC(=O)Nc1cccc(F)c1)C(=O)CCc1nc2ccccc2c(=O)[nH]1	i	i	i	i	i
Cc1ccc(Cl)c(OCCN2CCCC(C)C2)c1 (stereo unspecified)	i	i	i	34*	i
CCn1c2ccccc2c2cc(CNCc3ccc(OC)cc3OC)ccc21	i	66*	i	i	i
CCc1ccc(NC(=O)c2cnccn2)cc1	i	i	i	i	i
Cc1cc2cc(C#N)c(NCCNC(=S)NCCCN3CCOCC3)nc2cc1C	-6*	i	i	i	i
COc1ccc2c(c1)c1ncn(CCCN3CCOCC3)c(=O)c1n2C	i	i	i	13*	i
CCOc1ccc(N=Cc2ccc3ccccc3c2)cc1	i	i	i	i	i
Cn1c(-c2ccccc2)cnc1NCc1ccc(F)cc1	-7*	i	i	i	i
COCCN(CCOC)C(=O)c1cc2sc3ccccc3c2s1	i	i	i	13*	i
COc1cccc(Cn2c(Oc3cccc(C)c3)nc3c2c(=O)n(C)c(=O)n3C)c1	i	i	i	i	i
O=C(c1ccc2c3c(cccc13)CC2)C1CCCN(Cc2ccncc2)C1 (stereo unspecified)	i	44*	i	i	i
Cc1cc(Oc2ccc(C(C)(C)C)cc2)nc(N2CCOCC2)n1	i	i	i	18*	i
CCOC(=O)c1c(NC(=O)COC(=O)Cc2c[nH]c3ccccc23)sc(C(=O)N(C)C)c1C	i	175*	i	53*	i
COc1ccc(CSC(=N)N)cc1[N+](=O)[O-]	i	53*	i	i	i
Nc1cc(N2CCCCC2)c([N+](=O)[O-])cc1Cl	-6*	i	i	i	i
CC(C)(c1ccccc1)c1ccc(OCCCNCCO)cc1	-6*	i	i	i	i
CCC1(c2ccc(F)cc2)NC(=O)N(CC(=O)N2CC(=O)Nc3ccccc32)C1=O (stereo unspecified)	i	i	i	i	i
Cc1ccc2nccc(C(=O)N3CCCC(Nc4ccc(C)c(C)c4)C3)c2c1 (stereo unspecified)	i	i	i	i	i
Cc1cc(C)nc(/N=C(\N)Nc2ccc(OCc3ccccc3)cc2)n1	i	61*	i	i	i
CC(C)(C)c1ccc(C(=O)N2CCN(C(=O)c3ccco3)CC2)cc1	i	i	i	i	i
